# Test results from article PMC10870114 (Clinical Cancer Research, 2023).
# Tests used:
# [1] = tested on: patients with locally advanced rectal cancer; experiment: Dose-limiting toxicities; assay type: in vivo, human
# [2] = tested on: patients with locally advanced rectal cancer; experiment: Late toxicities and deaths after the on-treatment period; assay type: in vivo, human
# [3] = tested on: locally advanced rectal cancer; experiment: Tumor response; assay type: in vivo, human
# [4] = tested on: locally advanced rectal cancer; experiment: Disease-free survival, recurrence and progression events; assay type: in vivo, human
# Procedure, shortened: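 They also received capecitabine 825 mg/m2 twice daily and RT 50–50.4 Gy in 25 or 28 fractions, 5 days/week, for 5–5.5 weeks. DFS was estimated by Kaplan–Meier with two-sided 95% CI.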
# [5] = tested on: locally advanced rectal cancer; experiment: Neoadjuvant rectal; assay type: in vivo, human; conditions: for NAR score, median: patients who underwent surgery
# Procedure, shortened: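 Patients without clinical complete response were to have surgery 9.5±2 weeks after CRT completion. On the resected tissue, tumour regression was graded by the modified Ryan scheme, from 0 (complete response) to 3 (poor or no response). The NAR score was calculated only for operated patients, with lower scores denoting better prognosis.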
# DNA-PK = DNA-PK (Homo sapiens, UniProt P78527); experiment: pDNA-PK/tDNA-PK ratio in bleomycin-stimulated PBMCs, pre- and post-dosing; conditions: PBMCs stimulated with bleomycin ex vivo; evidence of target engagement
# [6] = tested on: patients with advanced solid tumors; conditions: cited from earlier work
# [7] = Overall, peposertib 50-250 mg + RT + capecitabine, n = 19
# [8] = peposertib 50 mg + RT + capecitabine, n = 1
# [9] = peposertib 100 mg + RT + capecitabine, n = 6
# [10] = peposertib 150 mg + RT + capecitabine, n = 6
# [11] = peposertib 250 mg + RT + capecitabine, n = 6
compound,measurement,setting,value
COc1ccc([C@@H](O)c2cc(-c3ncnc4cc(N5CCOCC5)ccc34)c(F)cc2Cl)nn1 [Peposertib],DLT reported overall,[1]; all dose cohorts,five
same,Peposertib dose considered tolerable in combination with RT and capecitabine,[1]; based on the totality of safety data,≤ 150 mg once daily
same,"Dose-limiting toxicities, patients with DLT of evaluable patients","[1]; peposertib 100 mg once daily + CRT, radiation skin injury and enterocolitis",one out of five
same,"Dose-limiting toxicities, patients with DLT of evaluable patients","[1]; peposertib 250 mg once daily + CRT, two enterocolitis and one proctitis",three out of six
same,MTD and RP2D,"[1]; peposertib + capecitabine-based CRT, study enrollment prematurely discontinued",not declared
same,Dose dependence of late toxicities,[2]; across the peposertib dose range,no discernible indication of a dose-dependent effect
same,Late toxicities: anemia,[2]; all cohorts,3 n
same,Patients with late toxicities,"[2]; all cohorts, 18 patients, data cutoff March 22, 2022",94.7%
same,Grade ≥3 late toxicities,"[2]; all cohorts, at data cutoff",11 patients
same,Late toxicities: proctitis,"[2]; all cohorts, n = 3",15.8%
same,Late toxicities: gastrointestinal disorders,"[2]; all cohorts, n = 12",63.2%
same,Patients who died during the study,"[2]; all considered unrelated to study treatment, not treatment-emergent",Three
same,cCR rate,"[3]; 8 weeks after CRT completion, all cohorts, n = 3 of 19",15.8%
same,Clinical complete response: Responders,[3]; [7],3 (15.8) n (%)
same,Clinical response: Complete response,[3]; [7],3 (15.8) n (%)
same,Clinical response: Incomplete response,[3]; [7],4 (21.1) n (%)
same,Clinical response: Near-complete response,[3]; [7],8 (42.1) n (%)
same,Clinical response: Progressive disease,[3]; [7],0 (0) n (%)
same,Composite endpoint cCR/pCR: Responders,[3]; [7],1 (5.3) n (%)
same,Pathologic complete response: Responders,[3]; [7],0 (0) n (%)
same,Composite endpoint cCR/pCR rate,"[3]; all cohorts, one of 19 patients (100-mg cohort)",5.3%
same,Patients achieving pCR,[3]; of the nine patients who opted for surgery,none
same,Clinical complete response: Responders,[3]; [8],0 (0) n (%)
same,Clinical response: Complete response,[3]; [8],0 (0) n (%)
same,Clinical response: Incomplete response,[3]; [8],0 (0) n (%)
same,Clinical response: Near-complete response,[3]; [8],1 (100) n (%)
same,Clinical response: Progressive disease,[3]; [8],0 (0) n (%)
same,Composite endpoint cCR/pCR: Responders,[3]; [8],0 (0) n (%)
same,Pathologic complete response: Responders,[3]; [8],0 (0) n (%)
same,Clinical complete response: Responders,[3]; [9],1 (16.7) n (%)
same,Clinical response: Complete response,[3]; [9],1 (16.7) n (%)
same,Clinical response: Incomplete response,[3]; [9],1 (16.7) n (%)
same,Clinical response: Near-complete response,[3]; [9],2 (33.3) n (%)
same,Clinical response: Progressive disease,[3]; [9],0 (0) n (%)
same,Composite endpoint cCR/pCR: Responders,[3]; [9],1 (16.7) n (%)
same,Pathologic complete response: Responders,[3]; [9],0 (0) n (%)
same,Clinical complete response: Responders,[3]; [10],1 (16.7) n (%)
same,Clinical response: Complete response,[3]; [10],1 (16.7) n (%)
same,Clinical response: Incomplete response,[3]; [10],2 (33.3) n (%)
same,Clinical response: Near-complete response,[3]; [10],2 (33.3) n (%)
same,Clinical response: Progressive disease,[3]; [10],0 (0) n (%)
same,Composite endpoint cCR/pCR: Responders,[3]; [10],0 (0) n (%)
same,Pathologic complete response: Responders,[3]; [10],0 (0) n (%)
same,Clinical complete response: Responders,[3]; [11],1 (16.7) n (%)
same,Clinical response: Complete response,[3]; [11],1 (16.7) n (%)
same,Clinical response: Incomplete response,[3]; [11],1 (16.7) n (%)
same,Clinical response: Near-complete response,[3]; [11],3 (50.0) n (%)
same,Clinical response: Progressive disease,[3]; [11],0 (0) n (%)
same,Composite endpoint cCR/pCR: Responders,[3]; [11],0 (0) n (%)
same,Pathologic complete response: Responders,[3]; [11],0 (0) n (%)
same,Disease-free survival time: Median,[4]; [7],21.2 mo
same,Disease-free survival time: Minimum,[4]; [7],0 mo
same,"Disease-free survival time: Number of events (PD, deaths)",[4]; [7],5 (26.3) n (%)
same,Disease-free survival time: maximum,[4]; [7],23.5 mo
same,Disease-free survival rate at 18 months,"[4]; all cohorts, Kaplan-Meier estimate, 95% CI, 25.9–87.9",65.9%
same,Median DFS,"[4]; all cohorts, 95% CI, 18.0–not done",21.2 months
same,Locoregional recurrence within the study period,"[4]; nine patients who underwent surgery, follow-up of up to 2 years",none
same,Progression events at data cutoff,"[4]; three deaths, two progressive disease events",five
same,"NAR score, median",[5]; 100-mg dose cohort,9.4
same,"NAR score, median",[5]; 150-mg dose cohort,13.8
same,"NAR score, median",[5]; 250-mg dose cohort,15.0
same,Patients with a Ryan score of 1,[5]; one each in the 100-mg and 150-mg cohorts,two patients
same,Peposertib dose at which inhibition of DNA-PK autophosphorylation was observed,DNA-PK,≥ 150 mg
same,Toxicity of peposertib monotherapy,[6],no significant toxicity
same,Dose recommended for further evaluation,[6]; monotherapy,400 mg twice daily
